From ChEMBL document CHEMBL5705891, “Small-molecule kinase inhibitors provide insight into Mps1 cell cycle function” (Nat Chem Biol, 2010)
pKd: −log10 of the molar value. One block for each compound: values may come before it. The source made the active and inactive calls. No cut-off for these calls is given here.

Columns and labels:
[1] = molecular target: T1, Serine/threonine-protein kinase PLK4 (Homo sapiens) (UniProt O00444); assay: Induction of Plk4 in human U2OS cells assessed as increase in cell populations with extra centrosomes by centrin staining based analysis relative to control; settings: filed as activator
T1 sequence (whole entry): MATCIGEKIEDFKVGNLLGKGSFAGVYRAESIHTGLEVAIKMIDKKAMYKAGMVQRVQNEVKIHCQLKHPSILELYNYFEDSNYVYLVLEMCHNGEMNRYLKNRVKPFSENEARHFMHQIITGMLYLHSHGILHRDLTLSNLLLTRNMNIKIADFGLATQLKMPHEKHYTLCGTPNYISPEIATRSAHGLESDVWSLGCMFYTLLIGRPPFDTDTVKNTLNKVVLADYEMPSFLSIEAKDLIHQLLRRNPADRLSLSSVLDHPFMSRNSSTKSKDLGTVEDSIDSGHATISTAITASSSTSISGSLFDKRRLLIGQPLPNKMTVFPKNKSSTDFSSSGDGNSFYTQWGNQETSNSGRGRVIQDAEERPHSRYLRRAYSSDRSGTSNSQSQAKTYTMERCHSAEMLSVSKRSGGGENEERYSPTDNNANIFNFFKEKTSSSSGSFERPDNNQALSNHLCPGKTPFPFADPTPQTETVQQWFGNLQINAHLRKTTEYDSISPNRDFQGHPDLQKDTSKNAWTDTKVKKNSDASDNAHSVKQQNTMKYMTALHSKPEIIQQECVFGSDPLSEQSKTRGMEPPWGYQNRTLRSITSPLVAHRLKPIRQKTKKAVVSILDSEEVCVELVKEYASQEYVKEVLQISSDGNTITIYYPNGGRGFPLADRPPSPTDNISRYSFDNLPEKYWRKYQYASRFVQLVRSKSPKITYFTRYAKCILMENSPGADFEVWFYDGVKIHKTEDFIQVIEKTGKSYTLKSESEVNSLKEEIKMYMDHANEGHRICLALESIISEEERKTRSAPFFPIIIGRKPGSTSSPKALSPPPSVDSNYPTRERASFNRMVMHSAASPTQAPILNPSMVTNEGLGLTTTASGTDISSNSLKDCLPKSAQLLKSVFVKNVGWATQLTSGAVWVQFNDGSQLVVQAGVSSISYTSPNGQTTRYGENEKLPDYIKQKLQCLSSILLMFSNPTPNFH
Method in brief: (§1)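 U2OS cells with doxycycline-inducible Plk4 were induced with doxycycline (2 μg·ml⁻¹) or given DMSO. Metaphase spindles carrying more than 2 centrosomes were counted by centrin staining (~300 spindles), and spindle polarity was followed by centrin/α-tubulin/DNA immunofluorescence.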

[2] = molecular target: T1, Serine/threonine-protein kinase PLK4 (Homo sapiens); assay: Induction of Plk4 in human U2OS cells assessed as bipolar cell division of cell populations with extra centrosomes by centrin staining based analysis; settings: filed as activator; method in brief: as §1
UTRM10 [3] = assay: Effect on thymidine-treated UTRM10 cells (unknown origin) with Mps1-/- incubated for 24 to 72 hrs by immunoblot analysis; format: functional, cell-based; settings: time lower 24.0 hrs, time upper […]
[4] = molecular target: T1, Serine/threonine-protein kinase PLK4 (Homo sapiens); assay: Induction of Plk4 in human U2OS cells assessed as resolution of metaphase multipolar spindles into bipolar spindles in anaphase in cell populations with extra centrosomes by centrin staining based analysis; settings: filed as activator; method in brief: as §1
U2OS [5] = assay: Induction of extra centrosomes in cell populations of thymidine-treated human U2OS cells expressing H2B-GFP and Plk4 overexpression assessed as fold delay in anaphase onset measured for 30 mins by time lapse imaging analysis relative to control; format: functional; settings: 0.5 h
Method in brief: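 Doxycycline-inducible Plk4 U2OS cells expressing H2B-GFP were blocked with thymidine for 18 hrs and released into doxycycline (2 μg·ml⁻¹) for 10 hrs. A second 18-hr thymidine block followed, then release for 6 hrs before 5 μM inhibitor, with or without Plk4 induction. Cells were imaged by time-lapse at 37°C, 5% CO₂, timed from NEBD, and bipolar versus multipolar anaphases were scored. Values are mean ± SD of 3 independent experiments.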

UTRM10 [6] = assay: Reversal of Paclitaxel-induced mitotic arrest in UTRM10 cells (unknown origin) by immunoblot analysis; format: functional, cell-based
UTRM10 [7] = assay: Upregulation of phosphorylated histone H3 level in UTRM10 cells (unknown origin) upto 10 uM by immunoblot analysis; format: functional, cell-based
U2OS [8] = assay: Reversal of nocodazole-induced mitotic arrest in human U2OS cells assessed as decrease in cyclin B level at 0.3 to 10 uM incubated for 4 hrs by immunoblot analysis; format: functional, cell-based; settings: dose 0.3-10 µM
[9] = molecular target: Protein-tyrosine kinase 2-beta (Homo sapiens, UniProt Q14289); assay: Inhibition of PTK2B (unknown origin) assessed as residual enzyme activity at 10 uM by Ambit kinase binding assay relative to control
[10] = molecular target: Serine/threonine-protein kinase PLK4 (Homo sapiens, UniProt O00444); assay: Binding affinity to PLK4 (unknown origin) assessed as dissociation constant by Ambit kinase binding assay
U2OS [11] = assay: Reversal of nocodazole-induced mitotic arrest in human U2OS cells assessed as decrease in cyclin B level at 10 uM incubated for 4 hrs in presence of MG132 by immunoblot analysis; format: functional, cell-based
U2OS [12] = assay: Reversal of s-trityl cysteine-induced mitotic arrest in human U2OS cells assessed as Ser10 phosphorylated Histone H3-positive 4c population at 10 uM incubated for 16 hrs by flow cytometry (reference value: 50 %); format: functional
[13] = molecular target: Cyclin-G-associated kinase (Homo sapiens, UniProt O14976); assay: Binding affinity to GAK (unknown origin) assessed as dissociation constant by Ambit kinase binding assay
[14] = molecular target: Serine/threonine-protein kinase PLK3 (Homo sapiens, UniProt Q9H4B4); assay: Binding affinity to PLK3 (unknown origin) assessed as dissociation constant by Ambit kinase binding assay
[15] = molecular target: Receptor-type tyrosine-protein kinase FLT3 (Homo sapiens) (UniProt P36888); assay: Inhibition of FLT3 (unknown origin) assessed as residual enzyme activity at 10 uM by Ambit kinase binding assay relative to control
[16] = molecular target: Serine/threonine-protein kinase PLK1 (Homo sapiens, UniProt P53350); assay: Binding affinity to PLK1 (unknown origin) assessed as dissociation constant by Ambit kinase binding assay
[17] = molecular target: T2, Cyclin-G-associated kinase (Homo sapiens) (UniProt O14976); assay: Inhibition of GAK (unknown origin) assessed as residual enzyme activity at 10 uM by Ambit kinase binding assay relative to control
T2 sequence (whole entry): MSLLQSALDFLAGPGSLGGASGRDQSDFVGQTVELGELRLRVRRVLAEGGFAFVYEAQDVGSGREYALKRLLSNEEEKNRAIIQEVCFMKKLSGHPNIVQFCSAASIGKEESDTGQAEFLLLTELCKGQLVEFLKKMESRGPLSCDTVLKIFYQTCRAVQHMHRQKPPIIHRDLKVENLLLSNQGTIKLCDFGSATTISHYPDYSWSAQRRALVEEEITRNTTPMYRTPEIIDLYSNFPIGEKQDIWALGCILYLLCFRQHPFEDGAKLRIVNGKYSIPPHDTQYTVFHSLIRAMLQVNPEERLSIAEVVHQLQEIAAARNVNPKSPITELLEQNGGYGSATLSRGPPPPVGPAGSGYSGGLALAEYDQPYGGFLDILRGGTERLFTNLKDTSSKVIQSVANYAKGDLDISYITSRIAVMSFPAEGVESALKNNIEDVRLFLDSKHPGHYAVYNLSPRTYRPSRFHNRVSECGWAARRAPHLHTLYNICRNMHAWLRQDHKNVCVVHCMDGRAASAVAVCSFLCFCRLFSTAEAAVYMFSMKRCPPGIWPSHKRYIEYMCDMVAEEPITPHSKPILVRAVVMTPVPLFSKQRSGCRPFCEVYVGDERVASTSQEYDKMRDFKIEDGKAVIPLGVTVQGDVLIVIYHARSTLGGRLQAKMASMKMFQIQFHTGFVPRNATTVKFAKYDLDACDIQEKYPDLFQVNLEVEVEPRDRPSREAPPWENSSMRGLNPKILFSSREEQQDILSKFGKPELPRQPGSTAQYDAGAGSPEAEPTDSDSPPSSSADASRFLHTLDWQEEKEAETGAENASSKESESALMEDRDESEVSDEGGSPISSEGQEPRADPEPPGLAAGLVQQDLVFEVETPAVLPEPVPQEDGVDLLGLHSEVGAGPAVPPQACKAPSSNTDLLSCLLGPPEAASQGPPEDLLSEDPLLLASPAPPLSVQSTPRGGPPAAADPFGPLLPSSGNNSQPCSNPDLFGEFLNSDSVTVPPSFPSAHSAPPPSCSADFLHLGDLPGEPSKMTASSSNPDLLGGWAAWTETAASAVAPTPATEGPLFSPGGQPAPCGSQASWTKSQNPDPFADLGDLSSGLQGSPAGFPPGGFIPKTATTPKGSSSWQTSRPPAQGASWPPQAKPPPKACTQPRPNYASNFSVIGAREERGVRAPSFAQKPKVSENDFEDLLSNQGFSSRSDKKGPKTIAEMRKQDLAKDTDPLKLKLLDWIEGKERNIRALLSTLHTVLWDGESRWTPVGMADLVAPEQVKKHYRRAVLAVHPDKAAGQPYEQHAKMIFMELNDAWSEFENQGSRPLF

[18] = molecular target: Serine/threonine-protein kinase 33 (Homo sapiens, UniProt Q9BYT3); assay: Binding affinity to STK33 (unknown origin) assessed as dissociation constant by Ambit kinase binding assay
U2OS [19] = assay: Reversal of s-trityl cysteine-induced mitotic arrest in human U2OS cells assessed as Ser10 phosphorylated Histone H3-positive 4c population at 5 uM incubated for 16 hrs by flow cytometry (reference value: 50 %); format: functional

Sequence of Protein-tyrosine kinase 2-beta (Q14289 whole entry, looked up): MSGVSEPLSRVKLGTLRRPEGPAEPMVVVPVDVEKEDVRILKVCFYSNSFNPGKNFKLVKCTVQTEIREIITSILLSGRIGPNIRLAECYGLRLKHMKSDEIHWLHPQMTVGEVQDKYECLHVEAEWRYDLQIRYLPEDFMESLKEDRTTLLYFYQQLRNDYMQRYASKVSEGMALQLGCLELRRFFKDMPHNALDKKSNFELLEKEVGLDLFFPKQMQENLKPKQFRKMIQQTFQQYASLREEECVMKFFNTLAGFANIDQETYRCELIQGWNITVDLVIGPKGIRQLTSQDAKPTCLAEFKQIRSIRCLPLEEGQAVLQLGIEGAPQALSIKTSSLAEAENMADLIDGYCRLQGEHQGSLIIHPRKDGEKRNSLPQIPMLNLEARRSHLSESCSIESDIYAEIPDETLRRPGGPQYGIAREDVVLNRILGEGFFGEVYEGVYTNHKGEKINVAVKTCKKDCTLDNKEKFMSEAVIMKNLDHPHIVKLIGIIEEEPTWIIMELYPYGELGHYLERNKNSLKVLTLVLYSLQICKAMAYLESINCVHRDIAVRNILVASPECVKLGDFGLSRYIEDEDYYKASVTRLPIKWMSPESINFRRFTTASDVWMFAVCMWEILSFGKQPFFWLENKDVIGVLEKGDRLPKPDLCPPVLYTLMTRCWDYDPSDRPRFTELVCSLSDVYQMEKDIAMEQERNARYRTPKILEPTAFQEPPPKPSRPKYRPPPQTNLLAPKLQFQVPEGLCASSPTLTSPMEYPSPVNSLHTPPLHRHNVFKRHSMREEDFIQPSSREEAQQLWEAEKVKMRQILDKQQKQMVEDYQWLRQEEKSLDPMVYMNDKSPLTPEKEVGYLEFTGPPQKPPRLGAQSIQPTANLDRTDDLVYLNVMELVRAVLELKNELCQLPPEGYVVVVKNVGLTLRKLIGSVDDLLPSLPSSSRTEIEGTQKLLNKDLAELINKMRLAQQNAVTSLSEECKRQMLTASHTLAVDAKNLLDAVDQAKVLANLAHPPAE
Sequence of Receptor-type tyrosine-protein kinase FLT3 (Homo sapiens) (P36888 whole entry): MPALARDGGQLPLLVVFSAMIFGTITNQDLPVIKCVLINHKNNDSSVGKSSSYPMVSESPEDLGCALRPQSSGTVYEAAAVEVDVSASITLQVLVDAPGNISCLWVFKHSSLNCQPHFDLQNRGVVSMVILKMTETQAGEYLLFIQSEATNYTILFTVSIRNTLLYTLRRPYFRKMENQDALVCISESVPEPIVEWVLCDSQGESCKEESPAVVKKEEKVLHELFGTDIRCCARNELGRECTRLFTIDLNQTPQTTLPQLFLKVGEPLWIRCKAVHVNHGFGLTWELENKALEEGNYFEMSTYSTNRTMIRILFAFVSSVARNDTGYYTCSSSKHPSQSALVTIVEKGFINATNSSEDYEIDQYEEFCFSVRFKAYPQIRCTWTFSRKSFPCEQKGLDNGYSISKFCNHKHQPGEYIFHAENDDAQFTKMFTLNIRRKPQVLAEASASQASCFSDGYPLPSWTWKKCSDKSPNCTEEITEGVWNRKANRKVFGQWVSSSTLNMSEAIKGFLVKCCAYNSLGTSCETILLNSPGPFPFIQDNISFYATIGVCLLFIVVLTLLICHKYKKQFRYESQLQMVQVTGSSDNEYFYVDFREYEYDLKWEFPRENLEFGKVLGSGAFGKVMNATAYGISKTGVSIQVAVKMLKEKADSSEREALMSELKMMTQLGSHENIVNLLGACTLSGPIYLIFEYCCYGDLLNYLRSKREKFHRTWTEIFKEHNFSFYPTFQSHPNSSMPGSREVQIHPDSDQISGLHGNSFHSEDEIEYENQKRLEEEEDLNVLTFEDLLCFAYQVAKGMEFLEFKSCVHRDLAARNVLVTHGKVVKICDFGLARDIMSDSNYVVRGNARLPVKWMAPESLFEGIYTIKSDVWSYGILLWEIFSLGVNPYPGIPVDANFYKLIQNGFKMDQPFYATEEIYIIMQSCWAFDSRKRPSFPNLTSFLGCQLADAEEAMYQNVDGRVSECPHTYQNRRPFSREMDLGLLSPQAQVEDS
Sequence of Serine/threonine-protein kinase PLK1 (P53350 whole entry): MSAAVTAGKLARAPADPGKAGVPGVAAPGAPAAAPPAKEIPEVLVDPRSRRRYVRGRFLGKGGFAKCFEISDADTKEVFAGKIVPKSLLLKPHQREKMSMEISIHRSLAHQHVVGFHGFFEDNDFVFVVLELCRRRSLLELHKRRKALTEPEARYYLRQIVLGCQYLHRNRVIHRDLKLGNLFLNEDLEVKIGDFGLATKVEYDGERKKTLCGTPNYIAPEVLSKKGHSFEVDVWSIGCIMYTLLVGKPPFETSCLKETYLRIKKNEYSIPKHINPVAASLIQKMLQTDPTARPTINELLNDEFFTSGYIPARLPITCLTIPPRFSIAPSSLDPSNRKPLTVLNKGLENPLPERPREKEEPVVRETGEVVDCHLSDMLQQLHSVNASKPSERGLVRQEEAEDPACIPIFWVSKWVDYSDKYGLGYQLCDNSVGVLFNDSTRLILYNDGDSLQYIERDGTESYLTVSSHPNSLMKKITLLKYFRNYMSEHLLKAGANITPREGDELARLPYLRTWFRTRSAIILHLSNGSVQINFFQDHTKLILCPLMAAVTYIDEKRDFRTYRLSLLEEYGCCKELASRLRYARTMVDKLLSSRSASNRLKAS
Sequence of Serine/threonine-protein kinase PLK3 (Q9H4B4 whole entry): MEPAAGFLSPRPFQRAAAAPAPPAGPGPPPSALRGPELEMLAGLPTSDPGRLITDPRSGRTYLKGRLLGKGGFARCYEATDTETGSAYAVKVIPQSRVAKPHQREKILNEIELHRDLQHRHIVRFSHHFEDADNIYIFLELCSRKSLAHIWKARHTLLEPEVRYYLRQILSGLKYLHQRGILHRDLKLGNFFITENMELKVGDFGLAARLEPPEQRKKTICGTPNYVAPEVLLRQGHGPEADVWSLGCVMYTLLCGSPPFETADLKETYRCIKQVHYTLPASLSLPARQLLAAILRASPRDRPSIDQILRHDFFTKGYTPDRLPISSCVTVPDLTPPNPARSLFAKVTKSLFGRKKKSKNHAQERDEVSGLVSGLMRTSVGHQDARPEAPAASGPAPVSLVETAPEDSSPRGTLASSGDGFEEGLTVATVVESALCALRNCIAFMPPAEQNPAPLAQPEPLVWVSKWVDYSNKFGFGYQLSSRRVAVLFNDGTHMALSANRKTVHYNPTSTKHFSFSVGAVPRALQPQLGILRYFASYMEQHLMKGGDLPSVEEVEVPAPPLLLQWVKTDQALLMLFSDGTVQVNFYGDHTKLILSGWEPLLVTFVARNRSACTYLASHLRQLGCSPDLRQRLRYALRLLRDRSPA
Sequence of Serine/threonine-protein kinase 33 (Q9BYT3 whole entry): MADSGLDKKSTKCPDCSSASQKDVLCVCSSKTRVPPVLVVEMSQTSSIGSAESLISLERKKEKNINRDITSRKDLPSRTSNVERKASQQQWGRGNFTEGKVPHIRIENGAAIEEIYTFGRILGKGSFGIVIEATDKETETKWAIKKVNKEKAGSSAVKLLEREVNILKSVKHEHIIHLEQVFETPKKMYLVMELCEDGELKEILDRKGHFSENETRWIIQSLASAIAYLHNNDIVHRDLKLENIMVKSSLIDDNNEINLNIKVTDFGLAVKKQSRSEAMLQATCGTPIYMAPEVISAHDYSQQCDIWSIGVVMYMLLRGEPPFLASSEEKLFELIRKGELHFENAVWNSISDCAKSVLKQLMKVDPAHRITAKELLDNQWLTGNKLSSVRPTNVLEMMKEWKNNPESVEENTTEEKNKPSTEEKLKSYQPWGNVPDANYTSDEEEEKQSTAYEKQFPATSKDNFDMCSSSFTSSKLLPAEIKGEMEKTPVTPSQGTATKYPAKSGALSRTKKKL

Activity [1]: 80%
Activity [2]: Active
Activity [4]: Active
SMILES: C[C@H]1c2cccc(O)c2C(=O)C2=C(O)[C@]3(O)C(=O)C(C(N)=O)=C(O)[C@@H](N(C)C)[C@@H]3[C@@H](O)[C@@H]21 [DOXYCYCLINE ANHYDROUS]
Activity (UTRM10 [3]): inactive
fold change (FC) (U2OS [5]): 2

SMILES: Cc1cc(Nc2cc(N3CCN(C)CC3)nc(Sc3ccc(NC(=O)C4CC4)cc3)n2)n[nH]1
Activity (UTRM10 [6]): Active

Activity [9]: 24%
pKd [10]: 5.51
pKd [13]: 6.85
pKd [14]: 5.80
Activity [15]: 0%
pKd [16]: 7.21
Activity [17]: 2%
pKd [18]: 5.30
SMILES: CCOc1cc(N2CCC(O)CC2)ccc1Nc1ncc2c(n1)N(C1CCCC1)CCC(=O)N2C
Activity (UTRM10 [7]): Active
Activity (U2OS [8]): Active
Activity (U2OS [11]): inactive
Activity (U2OS [12]): 4%
Activity (U2OS [19]): 14%
